This note sets out measurements from ChEMBL document CHEMBL4130378, “Discovery of pentacyclic triterpene 3β-ester derivatives as a new class of cholesterol ester transfer protein inhibitors” (Eur J Med Chem, 2017).

In data set [1] the target is T1, Cholesteryl ester transfer protein (Homo sapiens, UniProt P11597).
T1 sequence (P11597 whole entry): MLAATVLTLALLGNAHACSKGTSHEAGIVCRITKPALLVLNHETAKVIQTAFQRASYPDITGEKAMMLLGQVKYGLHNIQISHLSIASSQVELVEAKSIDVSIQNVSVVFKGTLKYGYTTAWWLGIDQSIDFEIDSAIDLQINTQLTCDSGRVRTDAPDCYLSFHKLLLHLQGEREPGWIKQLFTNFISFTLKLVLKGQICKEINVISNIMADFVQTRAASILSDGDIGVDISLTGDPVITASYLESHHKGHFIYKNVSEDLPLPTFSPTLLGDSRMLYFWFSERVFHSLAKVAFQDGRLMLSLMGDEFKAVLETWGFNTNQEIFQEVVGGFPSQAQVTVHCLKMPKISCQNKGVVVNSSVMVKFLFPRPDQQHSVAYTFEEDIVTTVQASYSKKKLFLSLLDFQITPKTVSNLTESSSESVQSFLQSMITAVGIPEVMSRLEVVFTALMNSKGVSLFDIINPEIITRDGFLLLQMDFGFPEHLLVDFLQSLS
Put plainly: Inhibition of recombinant human CETP after 3 hrs using fluorescent cholesteryl containing HDL after 3 hrs by fluorescence assay.

A short description of data set [2]: Octanol-water partition coefficient, log P of the compound at pH 7.4 by HPLC based shake flask method. Type of data set: physicochemical.
In data set [3] the test system is Cavia porcellus. As to the kind of experiment: Antihyperlipidemic activity in high-fat fed guinea pig model assessed as increase in plasma HDL cholesterol level at 30 mg/kg administered via oral gavage as qd for 14 days measured 2 hrs post dose on day 14 relative to control. Type of data set: functional. The method, boiled down:
(§1)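 Male guinea pigs, 12 weeks old, fed a high-fat diet (2.5% coconut oil, 0.25% cholesterol) for two weeks. Gavage at 30 mg/kg once daily for two weeks while the diet continued. Plasma taken retro-orbitally 2 h after the day-14 dose. HDL-C, LDL-C, TG and TC reported as mean ± SD (n ≥ 6) versus the untreated high-fat model group.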

The test system of data set [4] is Mus musculus. As to the kind of experiment: Hypolipidemic activity in transgenic ap2-CETPTg mouse model assessed as reduction in plasma LDL cholesterol levels at 30 mg/kg, po qd for 14 days measured 2 hrs post dose on day 14 by automated lipid analyzer relative to control. The format is functional. Further details: scale not given: the % may be the effect or the level left; call rule not given here. The method, boiled down:
(§2)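 ap2-CETPTg mice, which express human CETP in adipose tissue. Oral 30 mg/kg once daily for two weeks in DMSO/cremophor/saline 3:4:93. Retro-orbital blood drawn 2 h after the day-14 dose. HDL-C, LDL-C, TG and TC measured on an automated lipid analyzer, mean ± SD (n ≥ 6), versus control group.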

Data set [5] relates to Mus musculus. Put plainly: Induction of plasma triglyceride levels in transgenic ap2-CETPTg mouse model at 30 mg/kg, po qd for 14 days measured 2 hrs post dose on day 14 by automated lipid analyzer relative to control. Type of data set: ADME, organism-based. The conditions noted are these: in vivo. A digest of the protocol: as §2
Data set [6] deals with Cavia porcellus. As to the kind of experiment: Hypolipidemic activity in high-fat fed guinea pig model assessed as reduction in plasma LDL cholesterol levels at 30 mg/kg administered via oral gavage as qd for 14 days measured 2 hrs post dose on day 14 relative to control. The format is functional. Further details: scale not given: the % may be the effect or the level left. A digest of the protocol:
as §1

Data set [7] has as its system Mus musculus. As to the kind of experiment: Induction of plasma total cholesterol levels in transgenic ap2-CETPTg mouse model at 30 mg/kg, po qd for 14 days measured 2 hrs post dose on day 14 by automated lipid analyzer relative to control. The format is ADME, organism-based. The conditions noted are these: in vivo. A digest of the protocol:
as §2

Each structure is given as a SMILES string.

As usually defined, the IC50 is the concentration needed to halve the response being measured. In the case of `CC(=O)O[C@H]1CC[C@]2(C)[C@H]3CC=C4[C@@H]5CC(C)(C)CC[C@]5(C(=O)O)CC[C@@]4(C)[C@]3(C)CC[C@H]2C1(C)C` [ACETYL OLEANOLIC ACID], the IC50 entry in data set [1] is given as “Not Active”.

As for `C=C(C)[C@@H]1CC[C@]2(C(=O)O)CC[C@]3(C)[C@H](CC[C@@H]4[C@@]5(C)CC[C@H](OC(=O)CCCC(=O)O)C(C)(C)[C@@H]5CC[C@]43C)[C@@H]12`, in data set [1] (read-out: IC50), the concentration for half-maximal inhibition (IC50) is 38 µM.

As for `C[C@H]1[C@H](C)CC[C@]2(C(=O)O)CC[C@]3(C)C(=CC[C@@H]4[C@@]5(C)CC[C@H](O)C(C)(C)[C@@H]5CC[C@]43C)[C@H]12` [URSOLIC ACID], the 50% inhibitory concentration (IC50) in data set [1] (read-out: IC50) is 46.6 µM.

In the case of `C[C@H]1[C@H](C)CC[C@]2(C(=O)O)CC[C@]3(C)C(=CC[C@@H]4[C@@]5(C)CC[C@H](OC(=O)CCCC(=O)O)C(C)(C)[C@@H]5CC[C@]43C)[C@H]12`, the IC50 in data set [1] (read-out: IC50) was found to be 3.4 µM.

One may read the logD as lipophilicity at a set pH, counting ionised and neutral species. As to `Cc1cc(C)c2c(c1)[C@@H](N(Cc1cc(C(F)(F)F)cc(C(F)(F)F)c1)c1nnn(C)n1)CCCN2C[C@H]1CC[C@H](C(=O)O)CC1` [EVACETRAPIB], the logD in data set [2] came out at 0.51.

For the compound `C=C(C)[C@@H]1CC[C@]2(C(=O)O)CC[C@]3(C)[C@H](CC[C@@H]4[C@@]5(C)CC[C@H](O)C(C)(C)[C@@H]5CC[C@]43C)[C@@H]12` [BETULINIC ACID], the IC50 result in data set [1] is recorded as “Not Active”.

In data set [2], `CCC(CC)CC1(C(=O)Nc2ccccc2SC(=O)C(C)C)CCCCC1` [DALCETRAPIB] showed a pH-dependent lipophilicity (logD) of 0.92.

Take `CC1(C)CC[C@]2(C(=O)O)CC[C@]3(C)C(=C2C1)CC[C@@H]1[C@@]2(C)CC[C@H](OC(=O)CCCC(=O)O)C(C)(C)[C@@H]2CC[C@]13C`: in data set [1] (read-out: IC50), the IC50 worked out at 10.3 µM.

`COc1cc(F)c(C(C)C)cc1-c1ccc(C(F)(F)F)cc1CN1C(=O)O[C@H](c2cc(C(F)(F)F)cc(C(F)(F)F)c2)[C@@H]1C` [ANACETRAPIB]: the Activity in data set [3] is on record as 82.2%; in data set [4], 40.4%; in data set [5], 4.7%; in data set [6], 30.2%; in data set [7] it was 17.8%. Moreover, the pH-dependent lipophilicity (logD) in data set [2] was 0.73.
